Laboratory results: ChEMBL document CHEMBL3865824, “New (E)-1-alkyl-1H-benzo[d]imidazol-2-yl)methylene)indolin-2-ones: Synthesis, in vitro cytotoxicity evaluation and apoptosis inducing studies” (Eur J Med Chem, 2016)

Columns and labels:
[1] = Cytotoxicity against human PC3 cells assessed as reduction in cell viability after 48 hrs by MTT assay; type: functional, cell-based; conditions: PC-3, 48 h
In short: (§1)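 Cells grown in DMEM or MEM with 10% FBS at 37 °C, 5% CO2. Seeded at 1×10^4 cells/well, incubated 48 h, then exposed to compound for 48 h with vehicle control. MTT (5 mg/mL stock) added for 4 h; formazan dissolved in DMSO, absorbance read at 570 nm. Preliminary screen at 50 µM. Compounds giving >50% inhibition were tested for dose-response curves; IC50 derived by linear regression of % inhibition versus concentration. Mean of three independent experiments in triplicate.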

[2] = Cytotoxicity against human DU145 cells assessed as reduction in cell viability after 48 hrs by MTT assay; type: functional, cell-based; conditions: DU-145, 48 h; in short: as §1
[3] = Cytotoxicity against […] cells assessed as reduction in cell viability after 48 hrs by MTT assay; type: functional, cell-based; conditions: 4T1, 48 h; in short: as §1
[4] = Cytotoxicity against human BT549 cells assessed as reduction in cell viability after 48 hrs by MTT assay; type: functional, cell-based; conditions: BT-549, 48 h; in short: as §1
[5] = Cytotoxicity against human MDA-MB-231 cells assessed as reduction in cell viability after 48 hrs by MTT assay; type: functional, cell-based; conditions: MDA-MB-231, 48 h; in short: as §1
[6] = Cytotoxicity against human MCF7 cells assessed as reduction in cell viability after 48 hrs by MTT assay; type: functional, cell-based; conditions: MCF7, 48 h; in short: as §1
[7] = Cytotoxicity against human A549 cells assessed as reduction in cell viability after 48 hrs by MTT assay; type: functional, cell-based; conditions: A549, 48 h; in short: as §1
[8] = Cytotoxicity against HGC cells assessed as reduction in cell viability after 48 hrs by MTT assay; type: functional, cell-based; conditions: Homo sapiens; in short: as §1
[9] = Cytotoxicity against human DU145 cells assessed as growth inhibition at 50 uM after 48 hrs by MTT assay relative to control; type: functional; conditions: DU-145, 48 h, read-out: GI; in short: as §1
[10] = Cytotoxicity against human PC3 cells assessed as growth inhibition at 50 uM after 48 hrs by MTT assay relative to control; type: functional; conditions: PC-3, 48 h, read-out: GI; in short: as §1
[11] = Cytotoxicity against […] cells assessed as growth inhibition at 50 uM after 48 hrs by MTT assay relative to control; type: functional; conditions: Mus musculus, 4T1, 48 h; read-out: GI; in short: as §1
[12] = Cytotoxicity against human BT549 cells assessed as growth inhibition at 50 uM after 48 hrs by MTT assay relative to control; type: functional; conditions: BT-549, 48 h, read-out: GI; in short: as §1
[13] = Cytotoxicity against human MDA-MB-231 cells assessed as growth inhibition at 50 uM after 48 hrs by MTT assay relative to control; type: functional; conditions: MDA-MB-231, 48 h, read-out: GI; in short: as §1
[14] = Cytotoxicity against human MCF7 cells assessed as growth inhibition at 50 uM after 48 hrs by MTT assay relative to control; type: functional; conditions: MCF7, 48 h, read-out: GI; in short: as §1
[15] = Cytotoxicity against human A549 cells assessed as growth inhibition at 50 uM after 48 hrs by MTT assay relative to control; type: functional; conditions: A549, 48 h, read-out: GI; in short: as §1
[16] = Cytotoxicity against HGC cells assessed as growth inhibition at 50 uM after 48 hrs by MTT assay relative to control; type: functional; conditions: Homo sapiens, read-out: GI; in short: as §1
[17] = Cytotoxicity against human MCF10A cells assessed as reduction in cell viability after 48 hrs by MTT assay; type: toxicity, cell-based, MCF-10A; in short: as §1
[18] = Selectivity ratio of IC50 for human MCF10A cells to IC50 for […] cells; type: ADME, cell-based, MCF-10A; conditions: MCF10A cells versus 4TI cells, read-out: Ratio IC50
[19] = Selectivity ratio of IC50 for human MCF10A cells to IC50 for human MDA-MB-231 cells; type: ADME, cell-based, MCF-10A; conditions: MCF10A cells versus MDA-MB-231 cells, read-out: Ratio IC50

Structure (SMILES) | IC50 [1] [µM] | IC50 [2] [µM] | IC50 [3] [µM] | IC50 [4] [µM] | IC50 [5] [µM] | IC50 [6] [µM] | IC50 [7] [µM] | IC50 [8] [µM] | inhibition of growth at 50 µM [9] [%] | inhibition of growth at 50 µM [10] [%] | inhibition of growth at 50 µM [11] [%] | inhibition of growth at 50 µM [12] [%] | inhibition of growth at 50 µM [13] [%] | inhibition of growth at 50 µM [14] [%] | inhibition of growth at 50 µM [15] [%] | inhibition of growth at 50 µM [16] [%] | IC50 at 48 h [17] [µM] | selectivity ratio [18] | selectivity ratio [19]
Cn1c(/C=C2/C(=O)Nc3ccc(F)cc32)nc2ccccc21 | 34.2 | 32.3 | 29.6 | 26.9 | 21.7 | 31.6 | 34.6 | 37.8 | > 50 | > 50 | > 50 | > 50 | > 50 | > 50 | > 50 | > 50 |  |  | 
Cn1c(/C=C2/C(=O)Nc3ccccc32)nc2ccccc21 | > 50 | 43.2 | > 50 | > 50 | > 50 | > 50 | > 50 | > 50 | > 50 | < 50 | < 50 | < 50 | < 50 | < 50 | < 50 | < 50 |  |  | 
Cc1ccc2c(c1)/C(=C\c1nc3ccccc3n1C)C(=O)N2 | > 50 | > 50 | > 50 | > 50 |  |  | > 50 | > 50 | < 50 | < 50 | < 50 | < 50 |  |  | < 50 | < 50 |  |  | 
Cn1c(/C=C2/C(=O)Nc3ccc(Cl)cc32)nc2ccccc21 | > 50 | 38.9 | 43.6 | 39.1 | 37.6 | > 50 | 39.7 | 43.6 | > 50 | < 50 | > 50 | > 50 | > 50 | < 50 | > 50 | > 50 |  |  | 
CCn1c(/C=C2/C(=O)Nc3ccccc32)nc2ccccc21 | 38 | > 50 | > 50 | > 50 | > 50 |  | > 50 | > 50 | < 50 | > 50 | < 50 | < 50 | < 50 |  | < 50 | < 50 |  |  | 
CCn1c(/C=C2/C(=O)Nc3ccc(Br)cc32)nc2ccccc21 | 42.6 | 45.8 | 40.7 |  |  |  | > 50 | > 50 | > 50 | > 50 | > 50 |  |  |  | < 50 | < 50 |  |  | 
CC(C)n1c(/C=C2/C(=O)Nc3ccccc32)nc2ccccc21 | 37.6 | 38.1 | 40.4 | 38.9 | 30.4 | 39.5 | 35.3 | 33.5 | > 50 | > 50 | > 50 | > 50 | > 50 | > 50 | > 50 | > 50 |  |  | 
CCn1c(/C=C2/C(=O)Nc3ccc(Cl)cc32)nc2ccccc21 | > 50 | > 50 | > 50 | > 50 | 37.5 | > 50 | > 50 | > 50 | < 50 | < 50 | < 50 | < 50 | > 50 | < 50 | < 50 | < 50 |  |  | 
Cn1c(/C=C2/C(=O)Nc3ccc(Br)cc32)nc2ccccc21 | > 50 | 39.6 | > 50 | > 50 | > 50 | > 50 | 41.2 | > 50 | > 50 | < 50 | < 50 | < 50 | < 50 | < 50 | > 50 | < 50 |  |  | 
Cn1c(/C=C2/C(=O)Nc3ccc([N+](=O)[O-])cc32)nc2ccccc21 | > 50 | > 50 | > 50 |  |  |  | > 50 |  | < 50 | < 50 | < 50 |  |  |  | < 50 |  |  |  | 
Cc1ccc2c(c1)/C(=C\c1nc3ccccc3n1C(C)C)C(=O)N2 | 14 | 13.3 | 9.36 | 23.7 | 7.23 | 16.3 | 23 | 14.6 | > 50 | > 50 | > 50 | > 50 | > 50 | > 50 | > 50 | > 50 | 99.7 | 10.6 | 14
CCn1c(/C=C2/C(=O)Nc3ccc(F)cc32)nc2ccccc21 | > 50 | 40.6 | > 50 | > 50 | > 50 | > 50 | > 50 | > 50 | > 50 | < 50 | < 50 | < 50 | < 50 | < 50 | < 50 | < 50 |  |  | 
CC(C)n1c(/C=C2/C(=O)Nc3ccc(F)cc32)nc2ccccc21 | 20.8 | 24.5 | 25.8 | 26.7 | 22.7 | 29 | 28.4 | 28 | > 50 | > 50 | > 50 | > 50 | > 50 | > 50 | > 50 | > 50 | > 100 |  | 
CCn1c(/C=C2/C(=O)Nc3ccc([N+](=O)[O-])cc32)nc2ccccc21 | 40.1 | > 50 | > 50 | > 50 |  | > 50 | > 50 | > 50 | < 50 | > 50 | < 50 | < 50 |  | < 50 | < 50 | < 50 |  |  | 
CCn1c(/C=C2/C(=O)Nc3ccc(C)cc32)nc2ccccc21 | 38.6 | 39.3 | 39.4 | > 50 | 40.6 | > 50 | > 50 | > 50 | > 50 | > 50 | > 50 | < 50 | > 50 | < 50 | < 50 | < 50 |  |  | 
